According to paper PMC2582146 (Biochemistry, 2008):
One block for each compound: values may come before it. No end group written: not given here.

Legend:
[1] = target: T1, NHERF1 PDZ1 domain (N1P1) (Homo sapiens, UniProt O14745); experiment: Fluorescence polarization direct binding, NHERF1 PDZ1; conditions: titration with increasing N1P1
T1 sequence (O14745 1-139): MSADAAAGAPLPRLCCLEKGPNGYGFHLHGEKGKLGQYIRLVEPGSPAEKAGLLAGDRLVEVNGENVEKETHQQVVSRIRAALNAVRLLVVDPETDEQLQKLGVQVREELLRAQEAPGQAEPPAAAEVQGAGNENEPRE

[2] = target: T2, NHERF1 PDZ2 domain (N1P2) (Homo sapiens, UniProt O14745); experiment: Fluorescence polarization direct binding, NHERF1 PDZ2; conditions: titration with increasing N1P2
T2 sequence (O14745 132-299): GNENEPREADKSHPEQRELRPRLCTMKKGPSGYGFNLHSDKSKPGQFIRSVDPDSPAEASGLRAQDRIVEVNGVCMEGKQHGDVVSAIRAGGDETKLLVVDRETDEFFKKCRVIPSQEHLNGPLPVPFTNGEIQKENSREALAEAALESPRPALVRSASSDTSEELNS

full-length CAL = full-length CAL (Homo sapiens, UniProt Q9HD26); experiment: Fluorescence polarization direct binding, full-length CAL; conditions: 30 nM reporter titrated with full-length CAL
Procedure, shortened: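 Direct titration: full-length CAL pre-incubated 10–30 min at room temperature in FP buffer (storage buffer 25 mM Tris pH 8.5, 150 mM NaCl, 0.02% NaN3, 0.1 mM ATP, plus 0.1 mg/mL bovine IgG, 0.5 mM Thesit) containing fluorescent peptide. Serially diluted into the same buffer, then 10 min incubation and 15 min equilibration at 24 °C. Polarization read at ex 485/em 525 nm.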

CAL PDZ domain (CALP) [3] = target: T3, CAL PDZ domain (CALP) (Homo sapiens, UniProt Q9HD26); experiment: Fluorescence polarization competition binding, CALP with F*C-GBG4_10 reporter
CAL PDZ domain (CALP) [4] = target: T3, CAL PDZ domain (CALP); experiment: Fluorescence polarization competition binding, CALP with F*C-SSR5_10 reporter
Procedure, shortened: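 Competition FP using fluorescein-5-maleimide-labelled Cys-peptide reporter in FP buffer: storage buffer (25 mM Tris pH 8.5, 150 mM NaCl, 0.02% NaN3, 0.1 mM TCEP or 1 mM DTT) plus 0.1 mg/mL bovine IgG and 0.5 mM Thesit. Unlabelled Cys-peptides titrated into reporter–protein mix, 15 min at 24 °C. Ex 485/em 525 nm. Ki fit with free protein from exact cubic solution, using known reporter Kd.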

FP shift of reporter [1]: neither domain caused an FP shift
FP shift of reporter [2]: neither domain caused an FP shift
Compound: F*C-SCR6: fluorescent reporter peptide with a scrambled sequence (C(fluorescein‑5‑maleimide)QVTLDR)

interaction in FP titration (full-length CAL): too weak to be fit
Compound: CC(C)C[C@H](NC(=O)[C@H](CCCNC(=N)N)NC(=O)[C@@H](NC(=O)[C@H](CC(=O)O)NC(=O)[C@H](CCC(N)=O)NC(=O)[C@@H](NC(=O)[C@H](CCC(=O)O)NC(=O)[C@H](CCC(=O)O)NC(=O)[C@H](CCC(=O)O)NC(=O)[C@@H](NC(=O)c1ccc2c(c1)C(=O)OC21c2ccc(O)cc2Oc2cc(O)ccc21)[C@@H](C)O)C(C)C)[C@@H](C)O)C(=O)O [F*-CFTR10]

Ki (CAL PDZ domain (CALP) [3]): 109 ± 12 µM
Ki (CAL PDZ domain (CALP) [4]): 63 ± 15 µM
Compound: CREKKFFSTIL [C-GBG4_10]
